The species entered for data set [1] is Mus musculus. The data set can be described thus: Antiinflammatory activity in mouse MHS cells assessed as reduction in zymosan-induced iNOS protein expression preincubated for 30 mins followed by zymosan challenge and measured after 6 to 24 hrs by Western blotting analysis. In kind it is functional, cell-based.
The species entered for data set [2] is Mus musculus. Kind of data set: Antiinflammatory activity in mouse MHS cells assessed as reduction in zymosan-induced PGE2 production at 1.5 to 15 ug/ml preincubated for 30 mins followed by zymosan challenge and measured after 6 to 24 hrs by ELISA. It is filed as functional, cell-based. In short, it runs like this: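 MH-S cells pretreated for 30 min, then given zymosan 10 μg/mL for 24 h. Supernatant PGE2 measured by competitive ELISA: acetylcholinesterase tracer plus monoclonal antibody, 4 °C for 18 h, Ellman's reagent development, absorbance at 405 nm. Mean ± SD, n≥3.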

Data set [3] is filed under the species Mus musculus. The data set can be described thus: Antiinflammatory activity in mouse MHS cells assessed as reduction in zymosan-induced COX2 protein expression preincubated for 30 mins followed by zymosan challenge and measured after 6 to 24 hrs by Western blotting analysis. It is filed as functional, cell-based. On the technique in general: In western blotting, separated proteins are transferred to a membrane and probed.

The target in data set [4] is T1, I-kappa-B kinase (Mus musculus) (UniProt Q60680+O88351+O88522). The data set can be described thus: Inhibition of zymosan-induced IKK phosphorylation in mouse MHS cells by Western blot analysis. It is filed as cell-based. The gist of the method: (§1)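 MH-S cells pretreated, then stimulated with zymosan 10 μg/mL. Phospho-JAK1 (Y1022/1023), phospho-STAT3 (Y705) and phospho-IKKα/β detected by Western blot against total protein and tubulin. Zymosan time course 1–30 min for JAK1/STAT3 and 1–60 min for IKK. Normalized to control; mean ± SD, n≥3.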

Data set [5] deals with Mus musculus. Kind of data set: Antiinflammatory activity in zymosan induced C57BL/6 mouse model of lung injury assessed as reduction in thinkened basement membrane at 4 mg/kg, ip pretreated for 3 days followed by zymosan challenge and measured after 24 hrs by H and E staining based microscopic analysis. In kind it is functional, organism-based. In short, it runs like this: (§2)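 Male C57BL/6 mice dosed i.p. for 3 days, then given zymosan (4 mg/kg, i.t.) or saline. Lungs harvested 24 h later. Right lung fixed in 10% formalin, embedded in paraffin, cut into 5 μm sections, stained with H&E or Masson's trichrome and examined by microscopy. Collagen also measured by hydroxyproline assay on lung lysates. Mean ± SD, n≥4.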

Data set [6] is described as follows: Effect on COX2 protein expression in mouse MHS cells at 15 ug/ml after 30 mins by Western blotting analysis relative to tubulin (reference value: 1). It is filed as ADME, cell-based. Particulars: 0.5 h.
A short description of data set [7]: Antiinflammatory activity in mouse MHS cells assessed as reduction in zymosan-induced iNOS protein expression at 1.5 ug/ml preincubated for 30 mins followed by zymosan challenge and measured after 6 to 24 hrs by Western blotting analysis relative to control (reference value: 2.93 +/- 0.84). It is filed as functional.
In data set [8] the test system is Mus musculus. The data set can be described thus: Antiinflammatory activity in zymosan induced C57BL/6 mouse model of lung injury assessed as reduction in collagen deposition at 4 mg/kg, ip pretreated for 3 days followed by zymosan challenge and measured after 24 hrs by hydroxyproline assay. It is filed as functional, organism-based. The gist of the method:
as §2

The nature of data set [9]: Effect on PGE2 level in mouse MHS cells at 1.5 to 15 ug/ml after 30 mins. Conditions: 0.5 h.
The subject of data set [10] is Mus musculus. The data set can be described thus: Antiinflammatory activity in zymosan induced C57BL/6 mouse model of lung injury assessed as reduction in subepithelial collagen deposition/fibrosis at 4 mg/kg, ip pretreated for 3 days followed by zymosan challenge and measured after 24 hrs by Masson's trichrome staining based microscopic analysis. In kind it is functional, organism-based. The gist of the method:
as §2

Data set [11] has as its target Tyrosine-protein kinase JAK1 (Mus musculus) (UniProt P52332). Kind of data set: Inhibition of zymosan-induced JAK1 phosphorylation in mouse MHS cells assessed as phosphorylated JAK1 level at 15 ug/ml by Western blot analysis relative to tubulin (reference value: 2.2). In kind it is cell-based. In short, it runs like this: as §1
The test system of data set [12] is Mus musculus. Kind of data set: Antiinflammatory activity in zymosan induced C57BL/6 mouse model of lung injury assessed as reduction in immune cell infiltration at 4 mg/kg, ip pretreated for 3 days followed by zymosan challenge and measured after 24 hrs by H and E staining based microscopic analysis. In kind it is functional, organism-based. The gist of the method: as §2

Data set [13] concerns the target Signal transducer and activator of transcription 3 (Mus musculus) (UniProt P42227). Kind of data set: Inhibition of zymosan-induced STAT3 phosphorylation in mouse MHS cells preincubated for 30 mins followed by zymosan challenge and measured after 6 to 24 hrs by Western blot analysis. It is filed as cell-based.
The target in data set [14] is Transcription factor p65 (Mus musculus) (UniProt Q04207). The data set can be described thus: Inhibition of zymosan-induced NFkappaB p65 nuclear translocation in mouse MHS cells at 15 ug/ml by DAPI staining based immunofluorescence microscopic analysis. It is filed as cell-based. The gist of the method: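 MH-S cells on coverslips pretreated, then given zymosan 10 μg/mL for 3 h. Fixed in 4% paraformaldehyde, permeabilized with 1% Triton X-100, blocked with 4% skim milk. Anti-p65 at 4 °C overnight, FITC secondary 1 h, DAPI nuclear counterstain. Fluorescence microscopy; at least three experiments.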
Sequence of Transcription factor p65 (Mus musculus) (Q04207 whole entry): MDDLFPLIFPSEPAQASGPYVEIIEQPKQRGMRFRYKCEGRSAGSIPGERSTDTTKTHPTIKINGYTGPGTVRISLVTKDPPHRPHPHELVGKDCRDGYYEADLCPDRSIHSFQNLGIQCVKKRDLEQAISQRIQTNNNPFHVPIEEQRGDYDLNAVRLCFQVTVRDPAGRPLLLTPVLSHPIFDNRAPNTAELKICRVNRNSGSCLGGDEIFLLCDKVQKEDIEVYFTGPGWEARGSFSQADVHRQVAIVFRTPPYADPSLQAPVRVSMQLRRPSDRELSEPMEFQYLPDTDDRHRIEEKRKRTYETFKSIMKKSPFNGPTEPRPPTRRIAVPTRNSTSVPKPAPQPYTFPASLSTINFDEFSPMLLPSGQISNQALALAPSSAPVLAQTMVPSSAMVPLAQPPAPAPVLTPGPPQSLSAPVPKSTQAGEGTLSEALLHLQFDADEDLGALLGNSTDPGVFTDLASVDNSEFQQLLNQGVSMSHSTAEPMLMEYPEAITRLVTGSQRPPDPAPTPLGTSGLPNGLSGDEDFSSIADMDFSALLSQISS

Data set [15] in a line: Cytotoxicity against zymosan-induced mouse MHS cells assessed as effect on cell viability at 1.5 to 15 ug/ml preincubated for 30 mins followed by zymosan challenge and measured after 6 to 24 hrs by sulforhodamine B assay. It is filed as cell-based. In short, it runs like this:
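MH-S cells exposed to test agent and zymosan (10 μg/mL). Viability by sulforhodamine B: fixed in 10% trichloroacetic acid, stained 30 min with 0.4% (w/v) SRB, dissolved in 10 mM Tris, read at OD 515 nm. Mean ± SD, n≥3.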
On the technique in general: The SRB assay estimates cell density from bound dye.

Data set [16] addresses Tyrosine-protein kinase JAK1 (Mus musculus) (UniProt P52332). The data set can be described thus: Inhibition of zymosan-induced JAK1 phosphorylation in mouse MHS cells assessed as phosphorylated JAK1 level at 1.5 ug/ml by Western blot analysis relative to tubulin (reference value: 2.2). In kind it is cell-based. In short, it runs like this: as §1
The target of data set [17] is T1, I-kappa-B kinase (Mus musculus). Kind of data set: Effect on IKK phosphorylation in mouse MHS cells assessed as phosphorylated IKK level at 15 ug/ml by Western blot analysis relative to tubulin (reference value: 1). It is filed as cell-based.
Data set [18] has as its target Tyrosine-protein kinase JAK1 (Mus musculus) (UniProt P52332). Kind of data set: Inhibition of zymosan-induced JAK1 phosphorylation in mouse MHS cells preincubated for 30 mins followed by zymosan challenge and measured after 6 to 24 hrs by Western blot analysis. It is filed as cell-based.
Data set [19] shares this target. Kind of data set: Effect on JAK1 phosphorylation in mouse MHS cells assessed as phosphorylated JAK1 level at 15 ug/ml by Western blot analysis relative to tubulin (reference value: 1). It is filed as cell-based.
The species named for data set [20] is Mus musculus. The data set can be described thus: Antiinflammatory activity in mouse MHS cells assessed as reduction in zymosan-induced TNFalpha protein expression at 1.5 to 15 ug/ml preincubated for 30 mins followed by zymosan challenge and measured after 6 to 24 hrs. In kind it is functional, cell-based. In short, it runs like this: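 MH-S cells pretreated for 30 min, then given zymosan 10 μg/mL for 24 h. IL-6 and TNFα protein in culture supernatant assessed by cytokine array. Values normalized to control; mean ± SD, n≥3.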

Data set [21] can be described thus: Cytotoxicity against mouse MHS cells assessed as effect on cell viability at 1.5 to 15 ug/ml measured after 30 mins by sulforhodamine B assay. In kind it is cell-based. Particulars: 0.5 h.

Calls of active or inactive are those of the source. The rule behind the calls is not given here.

Sequence of Tyrosine-protein kinase JAK1 (Mus musculus) (P52332 whole entry): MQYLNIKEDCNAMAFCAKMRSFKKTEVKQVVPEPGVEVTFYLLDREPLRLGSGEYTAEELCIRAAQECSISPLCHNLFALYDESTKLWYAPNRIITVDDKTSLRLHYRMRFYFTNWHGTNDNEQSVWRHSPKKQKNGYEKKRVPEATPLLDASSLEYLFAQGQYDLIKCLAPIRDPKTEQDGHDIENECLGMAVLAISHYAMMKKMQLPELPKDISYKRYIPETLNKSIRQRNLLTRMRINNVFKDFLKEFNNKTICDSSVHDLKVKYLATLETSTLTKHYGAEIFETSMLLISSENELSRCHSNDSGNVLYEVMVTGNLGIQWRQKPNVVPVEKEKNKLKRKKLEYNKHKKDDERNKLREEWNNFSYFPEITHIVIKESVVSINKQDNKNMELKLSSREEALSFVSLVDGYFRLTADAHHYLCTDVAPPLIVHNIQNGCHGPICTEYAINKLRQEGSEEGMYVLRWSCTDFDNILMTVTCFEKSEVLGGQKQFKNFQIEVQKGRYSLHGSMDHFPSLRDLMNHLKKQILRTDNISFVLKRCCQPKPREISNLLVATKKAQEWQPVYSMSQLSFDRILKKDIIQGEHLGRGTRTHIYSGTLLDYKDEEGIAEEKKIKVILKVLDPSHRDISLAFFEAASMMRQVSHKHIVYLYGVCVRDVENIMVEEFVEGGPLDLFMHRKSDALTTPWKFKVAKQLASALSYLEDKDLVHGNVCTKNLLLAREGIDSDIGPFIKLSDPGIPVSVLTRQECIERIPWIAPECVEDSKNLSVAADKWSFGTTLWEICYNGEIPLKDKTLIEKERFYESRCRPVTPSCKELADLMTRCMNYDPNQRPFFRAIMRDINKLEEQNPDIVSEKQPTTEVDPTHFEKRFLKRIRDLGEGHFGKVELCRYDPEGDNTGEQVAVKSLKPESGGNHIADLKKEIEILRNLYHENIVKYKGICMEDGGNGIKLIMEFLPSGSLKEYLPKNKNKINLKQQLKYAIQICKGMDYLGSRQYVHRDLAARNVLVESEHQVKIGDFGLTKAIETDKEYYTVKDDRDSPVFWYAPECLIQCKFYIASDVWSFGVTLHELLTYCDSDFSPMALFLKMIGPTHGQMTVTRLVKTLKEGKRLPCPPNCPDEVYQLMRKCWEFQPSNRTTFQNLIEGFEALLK
Sequence of Signal transducer and activator of transcription 3 (Mus musculus) (P42227 whole entry): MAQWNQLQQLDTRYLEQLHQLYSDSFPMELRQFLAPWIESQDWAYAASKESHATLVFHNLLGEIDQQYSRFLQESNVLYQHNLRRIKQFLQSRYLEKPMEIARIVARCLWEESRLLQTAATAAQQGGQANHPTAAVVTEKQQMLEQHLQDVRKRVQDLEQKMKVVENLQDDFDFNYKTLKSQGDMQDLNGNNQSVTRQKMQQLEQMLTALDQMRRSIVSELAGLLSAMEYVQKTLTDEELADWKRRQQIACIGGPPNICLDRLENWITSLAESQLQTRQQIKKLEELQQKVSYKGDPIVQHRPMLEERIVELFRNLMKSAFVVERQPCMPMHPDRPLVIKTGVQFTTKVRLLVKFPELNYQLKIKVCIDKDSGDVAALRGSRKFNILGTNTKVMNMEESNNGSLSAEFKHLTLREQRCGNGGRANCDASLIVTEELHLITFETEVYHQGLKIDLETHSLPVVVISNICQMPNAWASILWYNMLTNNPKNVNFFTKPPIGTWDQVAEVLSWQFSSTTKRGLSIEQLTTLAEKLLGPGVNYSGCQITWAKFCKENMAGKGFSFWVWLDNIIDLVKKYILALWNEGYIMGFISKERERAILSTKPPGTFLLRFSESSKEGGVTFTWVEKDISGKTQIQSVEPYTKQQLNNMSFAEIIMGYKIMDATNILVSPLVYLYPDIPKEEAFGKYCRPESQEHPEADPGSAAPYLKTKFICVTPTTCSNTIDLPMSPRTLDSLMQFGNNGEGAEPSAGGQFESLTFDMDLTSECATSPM

With `CC(C)=CCOc1c2occc2cc2ccc(=O)oc12` [PENTOSALEN], the Activity entry in the data set listed under Mus musculus [1] was “Dose-dependent effect”; in the data set filed under Mus musculus [3], “Dose-dependent effect”; in data set [9] it was “Non-Toxic”; in [15], “Non-Toxic”; in data set [21] it was “Non-Toxic”. Also, the outcome in the data set filed under Mus musculus [2], in the data set with Mus musculus [5], with Mus musculus [8], in the data set on Mus musculus [10], in the data set on Mus musculus [12] and in the data set listed under Mus musculus [20] was Active. Further, the inhibition entry in [4], in data set [13] and in data set [18] was “Dose-dependent effect” each time. The “fold change (FC)” value in data set [6] was found to be 0.7; in data set [7] it was 2.5; in data set [11], 1.3; in [16] it was 2.2; in data set [17] it was 1; in data set [19] it was 1.2. The inhibition entry in data set [14] was “Active”.

The values above are taken from ChEMBL document CHEMBL4480455, “Anti-inflammatory Property of Imperatorin on Alveolar Macrophages and Inflammatory Lung Injury” (J Nat Prod, 2019).
